According to publication PMC6791425 (Oncoimmunology, 2019):

Experiments:
[1] = biological target: PSMA expressed on LNCaP cells (Homo sapiens, UniProt Q04609); assay: competitive cell-binding assay with PSMA-positive LNCaP cells
[2] = biodistribution analysis in LNCaP tumor-bearing mice; type: in vivo, NMRI nu/nu mice; settings: high molar activity, approximately 10 MBq
Method in brief: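 Mice bearing LNCaP tumours (100–500 mm3) were injected with approximately 10 MBq of the 68Ga-labelled test compound, giving groups at high molar activity (low peptide amount) and low molar activity (high peptide amount). Organ distribution was determined in three mice per condition. Labelling was done at pH 4.2, 98°C, for 10 min in HEPES.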

Chain of PSMA expressed on LNCaP cells (Q04609 whole entry): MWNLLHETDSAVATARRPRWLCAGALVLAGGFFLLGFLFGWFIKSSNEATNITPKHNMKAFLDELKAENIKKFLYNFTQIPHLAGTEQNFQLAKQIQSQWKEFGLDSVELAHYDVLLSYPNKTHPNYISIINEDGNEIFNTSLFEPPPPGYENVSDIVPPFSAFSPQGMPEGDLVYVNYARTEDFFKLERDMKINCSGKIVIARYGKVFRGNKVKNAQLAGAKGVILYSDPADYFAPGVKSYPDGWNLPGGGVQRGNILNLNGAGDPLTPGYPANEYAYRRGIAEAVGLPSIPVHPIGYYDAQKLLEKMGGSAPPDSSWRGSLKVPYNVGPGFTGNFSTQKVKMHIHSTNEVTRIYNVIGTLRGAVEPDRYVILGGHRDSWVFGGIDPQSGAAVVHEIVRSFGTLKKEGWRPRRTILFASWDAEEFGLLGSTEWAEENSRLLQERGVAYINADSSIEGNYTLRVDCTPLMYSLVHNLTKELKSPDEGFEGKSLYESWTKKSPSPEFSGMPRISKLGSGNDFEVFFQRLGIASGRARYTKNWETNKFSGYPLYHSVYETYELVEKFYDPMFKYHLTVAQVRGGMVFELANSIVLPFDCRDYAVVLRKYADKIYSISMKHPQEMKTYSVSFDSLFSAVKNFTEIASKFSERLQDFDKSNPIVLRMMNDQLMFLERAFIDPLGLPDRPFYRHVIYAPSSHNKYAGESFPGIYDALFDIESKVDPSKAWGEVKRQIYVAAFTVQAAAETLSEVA

| Compound | IC50 [1] [µM] | Tumor ([2]; LNCaP tumor) | Adrenals [2] | BAT [2] | Blood [2] | Brain [2] | Femur [2] | Heart [2] | Kidneys [2] | Liver [2] | Lung [2] | Muscle [2] | Pancreas [2] | Ratio tumor/muscle [2] | Skin [2] | Spleen [2] | Subm. gl. [2] | Testes [2] | WAT [2] |
| --- | --- | --- | --- | --- | --- | --- | --- | --- | --- | --- | --- | --- | --- | --- | --- | --- | --- | --- | --- |
| O=C(O)CCc1ccc(O)c(CN(CCN(CC(=O)O)Cc2cc(CCC(=O)NCCCCCC(=O)NCCCC[C@H](NC(=O)N[C@@H](CCC(=O)O)C(=O)O)C(=O)O)ccc2O)CC(=O)O)c1 [PSMA-11] | 0.0148 ± 0.0012 |  |  |  |  |  |  |  |  |  |  |  |  |  |  |  |  |  |  |
| O=C([O-])CN(CCN(CC(=O)[O-])Cc1cc(CCC(=O)NCCCCCC(=O)NCCCC[C@H](NC(=O)N[C@@H](CCC(=O)O)C(=O)O)C(=O)O)ccc1[O-])Cc1cc(CCC(=O)O)ccc1[O-].[68Ga+3].[OH3+] [[^68Ga]Ga-PSMA-11] |  | 2.99 SUV (g/g) | 3.11 SUV (g/g) | 0.10 SUV (g/g) | 0.06 SUV (g/g) | 0.01 SUV (g/g) | 0.04 SUV (g/g) | 0.09 SUV (g/g) | 50.79 SUV (g/g) | 0.11 SUV (g/g) | 0.45 SUV (g/g) | 0.04 SUV (g/g) | 0.29 SUV (g/g) | 70.87 | 0.09 SUV (g/g) | 1.53 SUV (g/g) | 0.29 SUV (g/g) | 0.22 SUV (g/g) | 0.33 SUV (g/g) |
